According to ChEMBL document CHEMBL1671867, “Novel polymyxin derivatives carrying only three positive charges are effective antibacterial agents” (Antimicrob Agents Chemother, 2008):
≈ marks a conversion by molar mass, not a printed value.

Assays:
Format in all cases: functional
Acinetobacter baumannii [1] = test: (§1) Antibacterial activity against Acinetobacter baumannii F264 by Etest method in presence of […] NAB739
Pseudomonas aeruginosa [2] = test: Antibacterial activity against Pseudomonas aeruginosa ATCC 27853by Etest method in presence of 1 ug/ml NAB739
Outline: (§2)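 MICs of the antibiotic taken from E-strips on Mueller-Hinton agar, run both with and without peptide. […] Inoculum was prepared per the strip manufacturer, matching CLSI M2-A9.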

Pseudomonas aeruginosa [3] = test: Antibacterial activity against Pseudomonas aeruginosa ATCC 27853by Etest method in presence of 0.5 ug/ml NAB739; outline: as §2
Acinetobacter baumannii [4] = test: Antibacterial activity against Acinetobacter baumannii ATCC 19606 by Etest method in presence of 1 ug/ml NAB739
Acinetobacter baumannii [5] = test: Antibacterial activity against Acinetobacter baumannii F264 by Etest method in presence of 1 ug/ml NAB739
Acinetobacter baumannii [6] = test: Antibacterial activity against Acinetobacter baumannii F264 by Etest method in presence of 0.5 ug/ml NAB739
Pseudomonas aeruginosa [7] = test: (§3) Antibacterial activity against Pseudomonas aeruginosa ATCC 27853by Etest method in presence of […] NAB739
Pseudomonas aeruginosa [8] = test: Antibacterial activity against Pseudomonas aeruginosa ATCC 27853by Etest method in presence of 2 ug/ml NAB739
Acinetobacter baumannii [9] = test: Antibacterial activity against Acinetobacter baumannii F264 by Etest method in presence of NAB739
Acinetobacter baumannii [10] = test: Antibacterial activity against Acinetobacter baumannii F264 by Etest method
Outline: (§4)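 E-strip MIC on Mueller-Hinton agar without added peptide; inoculum per manufacturer, matching CLSI M2-A9.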

Pseudomonas aeruginosa [11] = test: Antibacterial activity against Pseudomonas aeruginosa ATCC 27853by Etest method; outline: as §2
Pseudomonas aeruginosa [12] = test: as §3; remark: listed apart in the source
Acinetobacter baumannii [13] = test: (§5) Antibacterial activity against Acinetobacter baumannii ATCC 19606 by Etest method in presence of […] NAB739
Acinetobacter baumannii [14] = test: as §1; remark: listed apart in the source
Acinetobacter baumannii [15] = test: Antibacterial activity against Acinetobacter baumannii ATCC 19606 by Etest method in presence of 0.5 ug/ml NAB739
Acinetobacter baumannii [16] = test: as §5; remark: listed apart in the source
Acinetobacter baumannii [17] = test: Antibacterial activity against Acinetobacter baumannii ATCC 19606 by Etest method
Acinetobacter baumannii [18] = test: Antibacterial activity against Acinetobacter baumannii ATCC 19606 by Etest method in presence of NAB739
Escherichia coli [19] = test: Antibacterial activity against Escherichia coli ATCC […] by Etest method in presence of 1 ug/ml NAB7061
Klebsiella pneumoniae [20] = test: Antibacterial activity against Klebsiella pneumoniae ATCC 13883 by Etest method in presence of NAB7061; outline: as §2
Enterobacter cloacae [21] = test: Antibacterial activity against Enterobacter cloacae ATCC 23355 by Etest method; outline: as §4
Escherichia coli [22] = test: Antibacterial activity against Escherichia coli IH3080 by Etest method in presence of 2 ug/ml NAB7062
Escherichia coli [23] = test: Antibacterial activity against Escherichia coli IH3080 by Etest method in presence of 4 ug/ml NAB7064
Klebsiella pneumoniae [24] = test: Antibacterial activity against Klebsiella pneumoniae ATCC 13883 by Etest method; outline: as §2
Enterobacter cloacae [25] = test: Ratio of the MIC for Enterobacter cloacae ATCC 23355 in the absence of NAB7061 to MIC for Enterobacter cloacae ATCC 23355 […] in the presence of 4 ug/ml of NAB7061
Escherichia coli [26] = test: Antibacterial activity against Escherichia coli IH3080 by Etest method in presence of NAB7061
Enterobacter cloacae [27] = test: Antibacterial activity against Enterobacter cloacae ATCC 23355 […] by Etest method in presence of 2 ug/ml NAB7062
Escherichia coli [28] = test: Antibacterial activity against Escherichia coli ATCC […] by Etest method in presence of 2 ug/ml NAB7062
Escherichia coli [29] = test: Ratio of the MIC for Escherichia coli IH3080 in the absence of NAB7061 to MIC for Escherichia coli IH3080 in the presence of 4 ug/ml of NAB7061
Klebsiella pneumoniae [30] = test: Antibacterial activity against Klebsiella pneumoniae ATCC 13883 by Etest method in presence of 4 ug/ml NAB7061; outline: as §2
Enterobacter cloacae [31] = test: Antibacterial activity against Enterobacter cloacae ATCC 23355 […] by Etest method in presence of 4 ug/ml NAB7064
Klebsiella pneumoniae [32] = test: Ratio of the MIC for Klebsiella pneumoniae ATCC 13883 in the absence of NAB7061 to MIC for Klebsiella pneumoniae ATCC 13883 in the presence of 4 ug/ml of NAB7061
Escherichia coli [33] = test: Ratio of the MIC for Escherichia coli ATCC 25992 in the absence of NAB7061 to MIC for Escherichia coli ATCC 25992 in the presence of 4 ug/ml of NAB7061
Klebsiella pneumoniae [34] = test: Antibacterial activity against Klebsiella pneumoniae ATCC 13883 by Etest method in presence of 1 ug/ml NAB7061; outline: as §2
Escherichia coli [35] = test: Antibacterial activity against Escherichia coli IH3080 by Etest method; outline: as §4
Enterobacter cloacae [36] = test: Antibacterial activity against Enterobacter cloacae ATCC 23355 […] by Etest method in presence of NAB7061
Escherichia coli [37] = test: Antibacterial activity against Escherichia coli ATCC […] by Etest method in presence of NAB7061
Klebsiella pneumoniae [38] = test: Antibacterial activity against Klebsiella pneumoniae ATCC 13883 by Etest method in presence of 2 ug/ml NAB7061; outline: as §2
Escherichia coli [39] = test: Antibacterial activity against Escherichia coli IH3080 by Etest method in presence of 1 ug/ml NAB7061
Escherichia coli [40] = test: Antibacterial activity against Escherichia coli ATCC 25992 by Etest method; outline: as §4
Escherichia coli [41] = test: Antibacterial activity against Escherichia coli ATCC […] by Etest method in presence of 4 ug/ml NAB7064
Enterobacter cloacae [42] = test: Antibacterial activity against Enterobacter cloacae ATCC 23355 […] by Etest method in presence of 1 ug/ml NAB7061

Question: C[C@@H](O)[C@H]1C(=O)N2C(C(=O)O)=C(S[C@@H]3CN[C@H](C(=O)N(C)C)C3)[C@H](C)[C@H]12 [MEROPENEM] was tested. Which MIC (Acinetobacter baumannii [1]) did it give?
Answer: Its MIC is 32 µg/mL.

Question: What about the MIC (Pseudomonas aeruginosa [2]) of the same compound?
Answer: The MIC was 0.25 µg/mL.

Question: And the MIC (Pseudomonas aeruginosa [3])?
Answer: Its MIC is 0.25 µg/mL.

Question: What about the MIC (Acinetobacter baumannii [4]) of the same compound?
Answer: Its MIC is 0.125 µg/mL.

Question: And the MIC (Acinetobacter baumannii [5])?
Answer: Its MIC is 0.38 µg/mL.

Question: And the MIC (Acinetobacter baumannii [6])?
Answer: The MIC was 1 µg/mL.

Question: And the MIC (Pseudomonas aeruginosa [7])?
Answer: Its MIC is 0.25 µg/mL.

Question: What about the MIC (Pseudomonas aeruginosa [8]) of the same compound?
Answer: Its MIC is 0.25 µg/mL.

Question: And the “fractional inhibitory concentration index (FICI)” value (Acinetobacter baumannii [9])?
Answer: The value was 0.281.

Question: What about the MIC (Acinetobacter baumannii [10]) of the same compound?
Answer: Its MIC is greater than 32 µg/mL.

Question: What about the MIC (Pseudomonas aeruginosa [11]) of the same compound?
Answer: The MIC was 0.25 µg/mL (≈ 0.652 µM).

Question: And the MIC (Pseudomonas aeruginosa [12])?
Answer: The MIC was 0.25 µg/mL.

Question: What about the MIC (Acinetobacter baumannii [13]) of the same compound?
Answer: Its MIC is 1 µg/mL.

Question: What about the MIC (Acinetobacter baumannii [14]) of the same compound?
Answer: The MIC was 6 µg/mL.

Question: And the MIC (Acinetobacter baumannii [15])?
Answer: Its MIC is 0.25 µg/mL.

Question: What about the MIC (Acinetobacter baumannii [16]) of the same compound?
Answer: The MIC was 0.5 µg/mL.

Question: What about the MIC (Acinetobacter baumannii [17]) of the same compound?
Answer: Its MIC is 1 µg/mL (≈ 2.61 µM).

Question: What about the “fractional inhibitory concentration index (FICI)” value (Acinetobacter baumannii [18]) of the same compound?
Answer: Its value is 0.5.

Question: Which MIC (Escherichia coli [19]) does the source give for C/C(=C\C(=O)OCCCCCCCCC(=O)O)C[C@@H]1OC[C@H](C[C@@H]2O[C@H]2[C@@H](C)[C@H](C)O)[C@@H](O)[C@H]1O [MUPIROCIN] here?
Answer: Its MIC is 16 µg/mL.

Question: And the MIC (Klebsiella pneumoniae [20])?
Answer: The MIC was no more than 0.167 µg/mL.

Question: And the MIC (Enterobacter cloacae [21])?
Answer: The MIC was 48 µg/mL (≈ 95.9 µM).

Question: What about the MIC (Escherichia coli [22]) of the same compound?
Answer: The MIC was 12 µg/mL.

Question: What about the MIC (Escherichia coli [23]) of the same compound?
Answer: The MIC was 1.5 µg/mL.

Question: And the MIC (Klebsiella pneumoniae [24])?
Answer: The MIC was 64 µg/mL (≈ 128 µM).

Question: What about the Ratio (Enterobacter cloacae [25]) of the same compound?
Answer: The Ratio was 250.

Question: What about the MIC (Escherichia coli [26]) of the same compound?
Answer: Its MIC is 0.146 µg/mL.

Question: What about the MIC (Enterobacter cloacae [27]) of the same compound?
Answer: The MIC was 8 µg/mL.

Question: And the MIC (Escherichia coli [28])?
Answer: Its MIC is 4 µg/mL.

Question: And the Ratio (Escherichia coli [29])?
Answer: Its Ratio is 64.

Question: And the MIC (Klebsiella pneumoniae [30])?
Answer: Its MIC is 2 µg/mL.

Question: And the MIC (Enterobacter cloacae [31])?
Answer: The MIC was 0.19 µg/mL.

Question: What about the Ratio (Klebsiella pneumoniae [32]) of the same compound?
Answer: The Ratio was 24.

Question: And the Ratio (Escherichia coli [33])?
Answer: The Ratio was 64.

Question: What about the MIC (Klebsiella pneumoniae [34]) of the same compound?
Answer: The MIC was 24 µg/mL.

Question: What about the MIC (Escherichia coli [35]) of the same compound?
Answer: The MIC was 128 µg/mL (≈ 256 µM).

Question: What about the MIC (Enterobacter cloacae [36]) of the same compound?
Answer: Its MIC is 0.293 µg/mL.

Question: What about the “fractional inhibitory concentration index (FICI)” value (Escherichia coli [37]) of the same compound?
Answer: Its value is 0.127.

Question: And the MIC (Klebsiella pneumoniae [38])?
Answer: The MIC was 12 µg/mL.

Question: What about the MIC (Escherichia coli [39]) of the same compound?
Answer: Its MIC is 16 µg/mL.

Question: What about the MIC (Escherichia coli [40]) of the same compound?
Answer: Its MIC is 256 µg/mL (≈ 511 µM).

Question: What about the MIC (Escherichia coli [41]) of the same compound?
Answer: The MIC was 1.5 µg/mL.

Question: What about the MIC (Enterobacter cloacae [42]) of the same compound?
Answer: The MIC was 24 µg/mL.
